Measured values gathered from unrelated publications.
Protocols differ between the studies behind these lines.
Target: Amine oxidase [flavin-containing] B (MAOB, Homo sapiens, UniProt P27338)
Read-out: enzyme activity
Action: inhibitor
One construct used (P27338 1-520): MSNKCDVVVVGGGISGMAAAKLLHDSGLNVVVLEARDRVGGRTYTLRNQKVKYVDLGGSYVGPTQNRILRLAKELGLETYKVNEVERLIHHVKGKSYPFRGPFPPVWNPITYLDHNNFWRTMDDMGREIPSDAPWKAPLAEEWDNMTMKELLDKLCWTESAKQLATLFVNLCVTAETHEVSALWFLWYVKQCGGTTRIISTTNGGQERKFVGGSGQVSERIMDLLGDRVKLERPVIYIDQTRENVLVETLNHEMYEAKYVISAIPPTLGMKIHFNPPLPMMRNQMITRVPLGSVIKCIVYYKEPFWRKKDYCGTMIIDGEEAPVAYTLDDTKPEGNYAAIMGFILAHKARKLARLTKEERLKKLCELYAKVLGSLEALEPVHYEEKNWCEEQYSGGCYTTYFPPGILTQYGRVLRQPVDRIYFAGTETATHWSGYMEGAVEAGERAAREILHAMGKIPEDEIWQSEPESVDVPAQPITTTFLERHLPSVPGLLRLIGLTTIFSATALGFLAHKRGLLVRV

Structure (SMILES) | technique | IC50 [nM]
O=C1c2c(O)cc(O)cc2O[C@H](c2ccc(O)cc2)[C@H]1O | – | 68100
C#CCOc1ccc(/C=C/C(=O)N2CCc3ccccc3C2)cc1OC | fluorescence | 540
Cn1c(=O)c2ccc(C(=O)Nc3ccccc3F)nc2n(C)c1=O | fluorescence | 61
CCn1c(-c2nc3ccc(C(=O)N4CCCC(N)C4)cc3n2C)cc2ccccc21 (stereo not shown) | – | 20000
COc1cccc(CNc2nc3ccc(C)cc3n3cnnc23)c1 | fluorescence | 180
O=c1c(O)c(-c2ccc(O)c(O)c2)oc2cc(O)ccc12 | – | > 100000
O=C(Nc1ccc([N+](=O)[O-])cc1Cl)c1cc2ccccc2o1 | – | 123
O=C1C[C@@H](c2ccc(O)cc2)Oc2cc(O)cc(O)c21 | – | 270
c1ccc(Nc2nccc(-c3ccco3)n2)cc1 | fluorescence | 510
O=C(O)c1cc(O)c2c(c1)C(=O)c1cc(O)cc(O)c1C2=O | – | 31900
c1ccc2[nH]c(-c3nc4ccccc4[nH]3)nc2c1 | fluorescence | > 30000
O=C(/C=C/c1ccc(O)cc1)c1ccc(O)cc1O | – | 510
COc1cc(/C=C/C(=O)N2CCc3ccccc3C2)ccc1OCc1ccccc1 | fluorescence | 3100
Nc1nn(-c2ccccc2)nc1C(=O)O | fluorescence | > 10000
C#CCOc1ccc(/C=C/C(=O)N2CCC(Cc3ccccc3)CC2)cc1OC | fluorescence | 320
O=C(Nc1ccc(OC(F)(F)F)cc1)c1cc(Cl)ccc1O | – | 128
